# AHR activator: human AHR activation | AID 2796 | activation, % at 5 µM | AHR-responsive luciferase reporter cells, luminescence | 2.5% of 320,000 active | P35869; in the data active means activation above about 47%;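 further: 0% = vehicle wells and 100% = reference agonist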
# APP 5'UTR act: APP 5'UTR luciferase reporter activation; activation, % at 2 µM; 1% of 190,000 active; SH-SY5Y APP 5'UTR luciferase reporter, luminescence; zero percent = DMSO vehicle wells;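 active means activation above a set limit, based on mean plus 3 SD of controls, cut at about 140% in these data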
# Mdm2 ligase inh: blocks human Mdm2 ubiquitin ligase activity; cell-based MDM2 ubiquitination luciferase reporter, 2 h; 0 = plate control, 100 = twice control, blank-subtracted; AID 1230; signal enhancement, % at 5 µM; Q00987; 0.11% of 210,000 active;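 active means signal enhancement of 30% or more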;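 further: luminescence tracks abundance of the self-degrading MDM2-luciferase fusion protein; higher signal means inhibition of MDM2 E3 ligase activity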
# Target sequence (Q00987 whole entry, looked up, the tested form may be a part): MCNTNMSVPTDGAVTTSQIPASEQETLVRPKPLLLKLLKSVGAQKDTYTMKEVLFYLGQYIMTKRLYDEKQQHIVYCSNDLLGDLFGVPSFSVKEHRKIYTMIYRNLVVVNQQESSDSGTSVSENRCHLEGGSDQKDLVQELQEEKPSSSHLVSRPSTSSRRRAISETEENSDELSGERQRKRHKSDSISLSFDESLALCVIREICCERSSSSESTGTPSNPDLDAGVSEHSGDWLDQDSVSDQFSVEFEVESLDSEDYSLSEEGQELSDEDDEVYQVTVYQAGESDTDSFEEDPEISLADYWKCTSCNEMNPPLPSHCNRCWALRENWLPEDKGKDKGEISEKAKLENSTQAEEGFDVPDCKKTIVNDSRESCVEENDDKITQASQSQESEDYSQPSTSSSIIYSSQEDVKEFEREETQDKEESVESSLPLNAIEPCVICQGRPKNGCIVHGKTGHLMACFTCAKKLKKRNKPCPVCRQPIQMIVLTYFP
#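 Material: stable MDM2–luciferase fusion reporter cells / Quantity: 2000 cells/well / Dosing: single 5 µM compound dose, 0.2% final DMSO / Buffer or medium: DMEM / Schedule: 4 h cell settling then 2 h compound exposure, 37 °C / Detection: luminescence with SteadyLite reagent, 15 min at room temperature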
# NF-kB expr up: compounds increasing NF-kB expression in human neuronal cells | NF-kB reporter expression; active compounds read high | fold change at 12.5 µM | 1.6% of 190,000 active; in the data active means fold change above about 3.3
# PERK inh: human PERK inhibition, primary cell-based screen; CHO PERK-DD fusion, SEAP luminescence translation reporter; inhibition, % at 5.6 µM; 0.17% of 220,000 active; AID 1416;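 active means inhibition above the mean inhibition of all tested compounds plus 3 SD, set separately per screening campaign, cut at about 2.9% in these data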;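 further: PERK kinase domain activated by AP20187 dimerizer at 100 nM; 0% = DMSO with dimerizer and 100% = rapamycin at 8.4 µM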
# STAT1 act: activators of IFN-gamma induced STAT1 signaling; 2.6% of 200,000 active; NIH 3T3 STAT1-luciferase reporter, luminescence; 100% = IFN-gamma alone, no compound; activation (% of control), % at 5.5 µM; AID 932;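 active means activation above the screen-wide mean activation plus 3 SD, cut at about 130% in these data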;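 further: raw ratio to IFN-gamma control signal so 100% means no change and 0% no light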
# Numbers without * were called inactive; / = not tested or not shown. Sampled rows, rich in hits. Any-hit rate of the full collection: about 4.5%.
SMILES,AHR activator,APP 5'UTR act,Mdm2 ligase inh,NF-kB expr up,PERK inh,STAT1 act
Oc1ccc(C2C(c3ccccc3)=NN=C(c3ccccc3F)N2O)c(O)c1 (stereo unspecified),8,3,0,1.4,0,99
COC(=O)c1sccc1NC(=O)CC1C(=O)NCCN1C(=O)c1ccc(N(C)C)cc1 (stereo unspecified),3,/,7,/,0,/
Cc1onc(-c2c(F)cccc2Cl)c1C(=O)OCn1nnc2ccccc2c1=O,-2,-2,-1,5.6*,0,94
COCCCN=C1NN=C(c2cc(C)n(-c3ccccc3F)c2C)CS1,-4,187*,-57,1.8,2,58
COc1ccc2nc(NC(=O)c3ccoc3C)sc2c1,-3,142*,6,11*,0,102
O=C(N/N=C/c1ccc(Br)s1)c1ccncc1,10,2,-7,0.79,1,104
O=[N+]([O-])c1cccc(-c2nc3ccc([N+](=O)[O-])cc3[nH]2)c1,5,22,-8,1.6,0,123
Cc1ccc(-n2ncc3ccccc3c2=O)cc1Cl,8,97,-17,4.9*,-1,148*
NC(=O)c1ccc(NC(=O)COC(=O)CCN2C(=O)c3ccccc3C2=O)cc1,-1,/,/,/,/,/
CCCCNc1c(-c2ccc(OC)c(SC3CCCCC3)c2)nc2cc(C)ccn12,29,/,/,/,/,/
CCn1c(CC(=O)Nc2ccc(OC)cc2)nnc1SCC(=O)N1CCOCC1,-3,/,/,/,/,/
CC(Nc1nc(N2CCCCC2)nc2ccccc12)c1ccccc1 (stereo unspecified),1,-9,-1,0.8,-1,102
Nc1c(C(=O)Nc2ccccc2)sc2ncc([N+](=O)[O-])cc12,-3,/,-12,/,-1,/
COc1ccc(OC)c(CN2CCN(c3ccc(S(=O)(=O)N4CCCC4)cn3)CC2)c1,0,/,/,/,/,/
COc1cccc(NC(=O)c2nnn(Cc3ccc(Br)cc3F)c2N)c1,54*,2,-2,1.5,0,109
C=CCn1cccc(C(=O)Nc2ccc(C)cc2)c1=O,55*,/,/,/,/,/
COc1ccc(-c2cc(-c3ccccc3O)[nH]n2)cc1,26,192*,-51,7.1*,0,106
CCOc1ccc(NC(=O)c2cccc(OC(=S)N3CCOCC3)c2)cc1,0,-7,-12,1.2,-1,99
CCOC(=O)N/N=C/c1ccc(Oc2ccccc2)cc1,/,29,-3,0.97,0,109
Cn1c(=O)c(C(=O)NNC(=O)c2ccccc2F)c(O)c2ccccc21,66*,/,/,/,/,/
O=C(O)c1ccc([N+](=O)[O-])c(CS(=O)(=O)c2ccccc2)c1,0,/,/,/,/,/
O=C(COC(=O)c1cc(=O)[nH]c2ccccc12)NCc1ccccc1Cl,7,/,/,/,/,/
O=Cc1c(-c2ccc(F)cc2)nc2ccccn12,70*,9,11,0.93,0,101
CCCNS(=O)(=O)c1ccc(OCC(=O)N2CCOCC2)cc1,0,-8,-5,1.4,1,100
O=C1C2C3CCCC3=C3CCCC3C2C(=O)N1c1ccccc1 (stereo unspecified),6,3,6,1.2,0,97
SMILES,AHR activator,APP 5'UTR act,Mdm2 ligase inh,NF-kB expr up,PERK inh,STAT1 act
CCCCCCNC(=O)c1c(N)n(/N=C/c2ccco2)c2nc3ccccc3nc12,/,-6,/,/,0,135*
Cc1cc(=O)n2[nH]c(Nc3cccc(Cl)c3)nc2n1,22,/,/,/,/,/
O=[N+]([O-])c1cccc(-c2cn(-c3ccccc3)c(=S)[nH]2)c1,74*,10,-8,1.2,0,105
CCOc1ncccc1C(=O)Nc1nnc(C)s1,-3,16,5,1.1,1,107
COc1ccc(Nc2ncnc3ccccc23)cc1,6,52,-9,2.4,0,129*
COc1ccc(-c2nnn(CC(=O)Nc3ccc4c(c3)OCCO4)n2)cc1OC,-1,/,/,/,/,/
O=C(c1ccco1)N1CCN(c2ncnc3c(-c4ccc(Cl)cc4)nsc23)CC1,58*,/,/,/,/,/
Cc1cccc(NC(=O)c2cn(-c3ccccc3)nc2-c2ccccc2)c1,29,-12,5,0.98,1,107
CC(=O)Nc1cccc(OCCCNC(=O)c2ccc(C(C)(C)C)cc2)c1,47*,/,-4,/,-1,/
CCCn1c(N)c(C(=O)CSc2nnc(Cc3cccs3)n2C2CC2)c(=O)n(C)c1=O,1,/,/,/,/,/
COc1ccc(N(C(=O)c2snc(C(N)=O)c2N)C(C(=O)NCc2ccc(F)cc2)c2ccc(O)cc2)cc1 (stereo unspecified),4,/,/,/,/,/
O=C(Nc1ccccc1)c1cnc2ccccc2n1,32,51,7,1.1,2,118
CCc1ccccc1NC(=O)C1=CC(c2cccs2)=NS(=O)(=O)N1C,6,/,/,/,/,/
NC(=O)c1sc2nc(-c3ccco3)ccc2c1N,-2,45,-15,1.6,1,131*
c1csc(-c2cnc3ccccc3n2)c1,13,93,5,2.6,1,129*
CCCOc1ccc(C(=O)NC(=S)Nc2nc3ccc(C)cc3s2)cc1,/,-17,-7,1.3,1,110
O=C(Cc1ccc([N+](=O)[O-])cc1)Nc1ccc(O)cc1C(=O)O,0,0,4,1.1,0,103
S=C(NCc1ccco1)Nc1cc(-c2ccccc2)[nH]n1,74*,11,/,/,1,118
CCCCOC(=O)Cn1c(-c2ccccc2)nc2ccccc2c1=O,3,-15,2,1.2,0,102
COC(=O)c1ccc(C(=O)OC)c(NC(=O)CSCC(=O)O)c1,8,/,-18,/,3.1*,/
CCc1cc(OCCCCNCc2ccccc2)ccc1Cl,0,3,5,0.98,0,98
COc1ccc(-c2cn3c(n2)CCC3)cc1,34,36,-1,2.3,1,129*
COc1ccc(N=Cc2nc(-c3ccccc3)oc2OC(C)=O)cc1,0,/,3,/,1,/
CC(=O)Nc1ccc(-c2cn3c(n2)SCC3)cc1,6,/,/,/,/,/
O=C(O)Cc1sc(N/N=C\c2ccccc2)nc1-c1ccccc1,75*,2,3,1.3,0,107
Cc1ccc(NC(=S)c2nc3ccccc3[nH]2)cc1,26,193*,-40,4.5*,-1,119
CCc1c(C2(O)CCCCC2)[nH]c2ccc(C#N)cc12,9,/,/,/,/,/
Cc1c(C(=O)NC2=NCCS2)oc2ccccc12,64*,106,-41,7.6*,-1,137*
CCCCCCCOc1ccc(OC(=O)c2cccnc2)cc1,-1,3,-19,11*,-1,103
